This is one part of a sample in which hits are shown more often than they occur.
A1 apoptosis 2 – A1 inhibition read as caspase activation | MEF A1-2A-BIM cells, caspase-Glo luminescence, 3 h; percent of clofoctol response, DMSO zero | 24,000 tested, under 10 active | AID 2465 | caspase activation, % (concentration not given with the values); in the data active means caspase activation above about 5.9%; inconclusive means no clear call, values can overlap the other calls; inactive means below about 2.2%
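Material: mouse embryonic fibroblasts co-expressing A1 and BIM (A1-2A-BIM), primed for A1 dependence / Quantity: 2500 cells/well / Buffer or medium: RPMI-1640 growth medium with 10% FBS / Doses: 50 nL compound per well, pinned / Schedule: 3 h compound exposure at 37 °C / Signal: Caspase-Glo luminescence (DEVD substrate) / Measure: Caspase-3/7 activation, seen as rise in luminescence signal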
INS-1E ATP HTS – rescue of cytokine-induced death in INS-1E beta cells. INS-1E cytokine-induced death, ATP luminescence, 48 h; normalised: neutral wells 0, positive control 100. protection from cytokine-induced ATP loss, % at 10 µM. hit rate 0.1% among 20,000. AID 488910;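 active means mean replicate protection from cytokine-induced ATP loss at least 50% and at least 75% of replicates each reaching 50%; inconclusive means meets only one of the two criteria, mean or replicate share; inactive means fails both the mean and replicate share criteria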
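Assay system – rat INS-1E insulinoma cell line · Quantity – 8000 cells per well · Buffer or medium – RPMI without phenol red, 5% FBS · Schedule – 48 h co-treatment, 10 min post-lysis read · Technique – luminescent ATP assay (CellTiter-Glo)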
T cruzi HTS – inhibitors of intracellular Trypanosoma cruzi; AID 651903; hit rate 4.9% among 22,000; intracellular Trypanosoma cruzi in host cells, plate reader; activity score (inhibition), % at 5.01 µM; in the data active means activity score above about 55%; inconclusive means no clear call, values can overlap the other calls;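 further: parasites and compound incubated about four days before reading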
Large screens that a line does not name were inactive.

NC(=O)[C@H]1[C@@H]2C(=O)O[C@@H](c3ccccc3)[C@@H](c3ccccc3)N2[C@@H](c2ccc(O)cc2)[C@]12C(=O)Nc1ccc(C#CC3=CCCCC3)cc12	none (no result: INS-1E ATP HTS, T cruzi HTS)
C[C@@H]1CN([C@H](C)CO)C(=O)Cc2cc(NC(=O)CCCCCC(=O)Nc3ccccc3N)ccc2O[C@@H]1CN(C)Cc1ccc(-c2ccccc2)cc1	none (no result: A1 apoptosis 2)
C[C@H]1CN([C@@H](C)CO)C(=O)Cc2cc(NC(=O)Nc3ccc4c(c3)OCO4)ccc2O[C@H]1CN(C)Cc1ccc(-c2ccccc2)cc1	T cruzi HTS 76 (no result: A1 apoptosis 2)
C[C@@H]1CN([C@H](C)CO)C(=O)c2cccc(NC(=O)Nc3cccc4ccccc34)c2O[C@H]1CN(C)C(=O)Nc1ccccc1	none (no result: A1 apoptosis 2)
C[C@H](CO)N1C[C@H](C)[C@H](CN(C)Cc2ccccc2)Oc2ccc(NC(=O)Nc3ccccc3)cc2CC1=O	none
C[C@H](CO)N1C[C@H](C)[C@H](CN(C)Cc2ccc(Cl)c(Cl)c2)Oc2ccc(NS(=O)(=O)c3ccc(Cl)cc3)cc2C1=O	none (no result: A1 apoptosis 2)
C[C@H]1CN([C@@H](C)CO)C(=O)Cc2cc(NC(=O)Nc3ccc(C(F)(F)F)cc3)ccc2O[C@H]1CN(C)Cc1ccc(C(=O)Nc2ccccc2N)cc1	T cruzi HTS 87
C[C@@H]1CN([C@@H](C)CO)C(=O)Cc2cc(NC(=O)Nc3ccc(C(F)(F)F)cc3)ccc2O[C@@H]1CN(C)CC1CCCCC1	T cruzi HTS 77 (no result: A1 apoptosis 2)
C[C@H]1CN([C@@H](C)CO)C(=O)Cc2cc(NS(=O)(=O)c3cn(C)cn3)ccc2O[C@H]1CN(C)Cc1ccc(C(F)(F)F)cc1	none
C[C@H](CO)N1C[C@H](C)[C@@H](CN(C)Cc2ccc(C(F)(F)F)cc2)Oc2ccc(NS(=O)(=O)c3ccc(Cl)cc3)cc2CC1=O	none (no result: INS-1E ATP HTS, T cruzi HTS)
Cc1ccc(S(=O)(=O)N(C)C[C@@H]2Oc3ccc(NC(=O)Nc4ccc(C(F)(F)F)cc4)cc3CC(=O)N([C@@H](C)CO)C[C@@H]2C)cc1	T cruzi HTS inconclusive (no result: A1 apoptosis 2)
C[C@H](CO)N1C[C@H](C)[C@H](CN(C)S(=O)(=O)c2cccs2)Oc2ncc(C#Cc3ccc(F)cc3)cc2C1=O	T cruzi HTS 65 (no result: A1 apoptosis 2, INS-1E ATP HTS)
CNC[C@H]1Oc2ccc(NC(=O)Nc3ccc(F)cc3)cc2C(=O)N([C@@H](C)CO)C[C@H]1C	none
COc1ccc(CN(C)C[C@@H]2Oc3ccc(NC(=O)Nc4ccc(C(F)(F)F)cc4)cc3CC(=O)N([C@@H](C)CO)C[C@@H]2C)cc1	none
C[C@H]1CN([C@@H](C)CO)C(=O)Cc2cc(N(C)C)ccc2O[C@H]1CN(C)S(=O)(=O)c1cccs1	none
C[C@@H]1CCCCO[C@@H](CN(C)CC2CCCCC2)[C@@H](C)CN([C@H](C)CO)C(=O)c2cc(NC(=O)Nc3cccc4ccccc34)ccc2O1	T cruzi HTS 67 (no result: A1 apoptosis 2)
C[C@H]1CN([C@@H](C)CO)C(=O)Cc2cc(NS(=O)(=O)c3ccc(F)cc3)ccc2O[C@@H]1CN(C)S(=O)(=O)c1ccc(Cl)cc1	none
C[C@@H]1CN([C@H](C)CO)C(=O)Cc2cc(NC(=O)Nc3ccc(C(F)(F)F)cc3)ccc2O[C@H]1CN(C)CC1CC1	none
CNC[C@@H]1OCCCC[C@H](C)Oc2ccc(NS(=O)(=O)c3ccc(Cl)cc3)cc2C(=O)N([C@H](C)CO)C[C@@H]1C	none (no result: INS-1E ATP HTS, T cruzi HTS)
C[C@H]1CN([C@@H](C)CO)C(=O)c2cc(NS(=O)(=O)c3ccc(F)cc3)ccc2O[C@@H]1CN(C)Cc1ccc(Cl)c(Cl)c1	T cruzi HTS 70 (no result: A1 apoptosis 2)
C[C@H]1CN([C@@H](C)CO)C(=O)Cc2cc(NC(=O)Nc3ccc4c(c3)OCO4)ccc2O[C@@H]1CN(C)Cc1ccc(C(=O)Nc2ccccc2N)cc1	T cruzi HTS 56
C[C@H]1CN([C@@H](C)CO)C(=O)Cc2cc(NC(=O)Nc3ccc(C(F)(F)F)cc3)ccc2O[C@H]1CN(C)CC1CC1	none
C[C@H]1CN([C@@H](C)CO)C(=O)c2cccc(N(C)C)c2O[C@@H]1CN(C)S(=O)(=O)c1cn(C)cn1	none (no result: A1 apoptosis 2)
C[C@@H]1CCCCO[C@@H](CN(C)C(=O)Nc2ccc(F)cc2)[C@@H](C)CN([C@H](C)CO)C(=O)c2cc(NC(=O)Nc3ccc(C(F)(F)F)cc3)ccc2O1	T cruzi HTS 64 (no result: A1 apoptosis 2)
C[C@@H]1CCCCO[C@H](CN(C)CC2CCCCC2)[C@@H](C)CN([C@H](C)CO)C(=O)c2cc(NS(=O)(=O)c3ccc(Cl)cc3)ccc2O1	none
Cc1ccc(S(=O)(=O)N(C)C[C@H]2Oc3ccc(NS(=O)(=O)c4ccc(Cl)cc4)cc3CC(=O)N([C@@H](C)CO)C[C@@H]2C)cc1	none (no result: A1 apoptosis 2)
Cc1noc(C)c1S(=O)(=O)N(C)C[C@H]1Oc2ccc(NC(=O)Nc3cccc4ccccc34)cc2CC(=O)N([C@H](C)CO)C[C@@H]1C	none (no result: INS-1E ATP HTS, T cruzi HTS)
COc1ccc(CN(C)C[C@@H]2Oc3c(NC(=O)Nc4ccc(F)cc4)cccc3C(=O)N([C@H](C)CO)C[C@H]2C)cc1	none (no result: A1 apoptosis 2)
CC(C)NC(=O)Nc1ccc2c(c1)C(=O)N([C@H](C)CO)C[C@@H](C)[C@H](CN(C)C(=O)Nc1ccc(C(F)(F)F)cc1)OCCCC[C@H](C)O2	none (no result: INS-1E ATP HTS, T cruzi HTS)
C[C@@H]1CN([C@@H](C)CO)C(=O)c2cc(NS(=O)(=O)c3ccccc3)ccc2O[C@@H]1CN(C)Cc1ccc(-c2ccccc2)cc1	none (no result: A1 apoptosis 2)
C[C@H](CO)N1C[C@H](C)[C@H](CN(C)S(=O)(=O)c2ccc(Cl)cc2)Oc2ccc(NC(=O)Nc3ccc(C(F)(F)F)cc3)cc2CC1=O	T cruzi HTS 63 (no result: A1 apoptosis 2)
Cc1ccc(S(=O)(=O)N(C)C[C@H]2Oc3c(NC(=O)c4ccc(-c5nccs5)cc4)cccc3C(=O)N([C@@H](C)CO)C[C@@H]2C)cc1	none
C[C@H]1CN([C@@H](C)CO)C(=O)c2cccc(NC(=O)CCCCCC(=O)Nc3ccccc3N)c2O[C@@H]1CN(C)CC1CC1	T cruzi HTS 77
C[C@@H]1CCCCO[C@@H](CN(C)CC2CCCCC2)[C@@H](C)CN([C@H](C)CO)C(=O)c2cc(NS(=O)(=O)c3ccc(Cl)cc3)ccc2O1	T cruzi HTS 62
C[C@H]1CN([C@@H](C)CO)C(=O)Cc2cc(NC(=O)Nc3ccccc3)ccc2O[C@H]1CN(C)Cc1ccc2c(c1)OCO2	none (no result: A1 apoptosis 2)
C[C@@H]1CN([C@H](C)CO)C(=O)Cc2cc(NS(=O)(=O)c3ccccc3)ccc2O[C@H]1CN(C)Cc1ccc(C(F)(F)F)cc1	none
C[C@H](CO)N1C[C@H](C)[C@@H](CN(C)Cc2ccncc2)Oc2ccc(NC(=O)CCCN(C)C)cc2CC1=O	none (no result: INS-1E ATP HTS, T cruzi HTS)
C[C@H]1CN([C@@H](C)CO)C(=O)Cc2cc(NC(=O)Cc3ccccc3)ccc2O[C@H]1CN(C)Cc1ccc(Cl)c(Cl)c1	T cruzi HTS 57
O=C(CCCCCCC(=O)N/N=C/c1ccc(CO)o1)NO	INS-1E ATP HTS 52 (no result: A1 apoptosis 2)
C[C@H](CO)N1C[C@H](C)[C@@H](CN(C)C(=O)c2ccccc2)OCCCC[C@H](C)Oc2ccc(NS(=O)(=O)c3cccs3)cc2C1=O	none (no result: INS-1E ATP HTS, T cruzi HTS)
